Tests used:
[1] = target: T1, Adrenergic receptor alpha-1 (Rattus norvegicus, UniProt P15823+P23944+P43140); test: Displacement of [3H]prazosin from alpha1 adrenergic receptor in Sprague-Dawley rat brain membrane after 45 mins by liquid scintillation counting; type: cell membranes
T1 sequence (P15823 whole entry): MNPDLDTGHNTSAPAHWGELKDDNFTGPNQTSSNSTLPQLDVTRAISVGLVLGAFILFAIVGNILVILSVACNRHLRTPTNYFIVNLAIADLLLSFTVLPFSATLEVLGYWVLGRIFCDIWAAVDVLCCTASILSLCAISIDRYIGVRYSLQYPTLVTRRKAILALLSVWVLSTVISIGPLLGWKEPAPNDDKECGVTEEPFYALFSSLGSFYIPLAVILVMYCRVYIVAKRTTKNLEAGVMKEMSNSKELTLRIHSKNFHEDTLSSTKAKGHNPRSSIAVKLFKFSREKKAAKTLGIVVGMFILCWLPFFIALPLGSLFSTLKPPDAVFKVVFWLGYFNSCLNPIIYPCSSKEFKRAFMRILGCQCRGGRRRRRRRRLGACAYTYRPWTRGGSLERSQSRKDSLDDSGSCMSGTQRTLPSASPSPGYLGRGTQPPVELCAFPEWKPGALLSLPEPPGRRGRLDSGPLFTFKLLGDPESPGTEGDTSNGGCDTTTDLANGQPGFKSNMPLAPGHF
T1 sequence (P23944 whole entry): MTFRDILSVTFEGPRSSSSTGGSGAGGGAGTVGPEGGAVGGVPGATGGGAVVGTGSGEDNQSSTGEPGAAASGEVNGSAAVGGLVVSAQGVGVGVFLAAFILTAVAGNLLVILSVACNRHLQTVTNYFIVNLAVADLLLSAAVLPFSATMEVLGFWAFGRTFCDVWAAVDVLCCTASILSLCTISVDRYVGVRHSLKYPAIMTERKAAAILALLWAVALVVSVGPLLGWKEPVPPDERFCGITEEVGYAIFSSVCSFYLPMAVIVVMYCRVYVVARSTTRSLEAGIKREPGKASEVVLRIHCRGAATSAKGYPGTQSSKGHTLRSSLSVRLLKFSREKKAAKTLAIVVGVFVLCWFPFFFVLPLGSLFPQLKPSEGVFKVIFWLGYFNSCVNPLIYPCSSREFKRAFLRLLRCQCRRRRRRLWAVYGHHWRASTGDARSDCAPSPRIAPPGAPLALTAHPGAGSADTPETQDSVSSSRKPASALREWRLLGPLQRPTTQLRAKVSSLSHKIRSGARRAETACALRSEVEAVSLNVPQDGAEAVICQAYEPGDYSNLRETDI
T1 sequence (P43140 whole entry): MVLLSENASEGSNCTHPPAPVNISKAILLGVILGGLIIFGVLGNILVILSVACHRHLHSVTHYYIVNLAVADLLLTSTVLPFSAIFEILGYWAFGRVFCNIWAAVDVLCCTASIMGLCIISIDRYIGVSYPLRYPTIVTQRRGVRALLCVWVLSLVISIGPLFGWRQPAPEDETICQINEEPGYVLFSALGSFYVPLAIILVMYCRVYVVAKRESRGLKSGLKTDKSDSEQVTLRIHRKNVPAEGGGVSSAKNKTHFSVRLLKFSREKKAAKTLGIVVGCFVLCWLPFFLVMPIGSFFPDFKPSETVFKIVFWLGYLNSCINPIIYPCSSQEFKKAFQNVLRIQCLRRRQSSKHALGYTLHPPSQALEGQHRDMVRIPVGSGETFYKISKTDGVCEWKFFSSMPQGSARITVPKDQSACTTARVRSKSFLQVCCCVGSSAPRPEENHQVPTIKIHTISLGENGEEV
Summary of the method: (§1)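 Crude P2 brain membranes from male Sprague–Dawley rats (0.2–0.3 mg protein) incubated with 11 concentrations (0.01 nM–100 µM) and 1 nM of [3H]2BFI (I2), [3H]prazosin (α1) or [3H]RX821002 (α2), at room temperature in triplicate. Non-specific binding: BU224, phenylephrine or rauwolscine. Filtration, scintillation counting, Ki by Cheng–Prusoff from 3–4 experiments.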

[2] = target: T2, Adrenergic receptor alpha-2 (Rattus norvegicus, UniProt P22086+P19328+P22909); test: Displacement of [3H]RX821002 from alpha2 adrenergic receptor in Sprague-Dawley rat brain membrane after 45 mins by liquid scintillation counting; type: cell membranes; summary of the method: as §1
T2 sequence (P22086 whole entry): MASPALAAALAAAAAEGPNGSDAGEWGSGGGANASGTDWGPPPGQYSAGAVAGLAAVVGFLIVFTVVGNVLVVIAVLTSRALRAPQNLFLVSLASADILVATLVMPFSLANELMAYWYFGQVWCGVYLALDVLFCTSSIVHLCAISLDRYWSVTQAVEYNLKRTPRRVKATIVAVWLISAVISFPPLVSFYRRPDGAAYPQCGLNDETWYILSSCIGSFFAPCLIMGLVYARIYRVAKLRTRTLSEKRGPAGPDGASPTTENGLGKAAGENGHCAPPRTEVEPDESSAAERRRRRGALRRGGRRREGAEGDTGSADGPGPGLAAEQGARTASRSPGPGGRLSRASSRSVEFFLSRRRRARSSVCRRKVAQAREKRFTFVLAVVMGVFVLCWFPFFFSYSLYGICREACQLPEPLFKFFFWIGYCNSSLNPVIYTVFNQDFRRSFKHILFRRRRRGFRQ
T2 sequence (P19328 whole entry): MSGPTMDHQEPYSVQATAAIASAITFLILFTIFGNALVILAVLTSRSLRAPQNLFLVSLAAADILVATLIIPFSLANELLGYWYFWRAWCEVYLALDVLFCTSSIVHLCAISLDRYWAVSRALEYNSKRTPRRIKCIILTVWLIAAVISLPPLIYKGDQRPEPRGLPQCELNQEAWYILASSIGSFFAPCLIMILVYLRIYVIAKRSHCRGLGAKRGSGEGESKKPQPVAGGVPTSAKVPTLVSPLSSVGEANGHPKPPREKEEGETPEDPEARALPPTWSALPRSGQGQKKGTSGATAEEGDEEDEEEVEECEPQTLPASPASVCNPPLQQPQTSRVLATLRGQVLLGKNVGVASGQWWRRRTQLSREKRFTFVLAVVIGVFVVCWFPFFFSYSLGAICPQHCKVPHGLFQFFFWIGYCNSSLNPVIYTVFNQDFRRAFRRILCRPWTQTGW
T2 sequence (P22909 whole entry): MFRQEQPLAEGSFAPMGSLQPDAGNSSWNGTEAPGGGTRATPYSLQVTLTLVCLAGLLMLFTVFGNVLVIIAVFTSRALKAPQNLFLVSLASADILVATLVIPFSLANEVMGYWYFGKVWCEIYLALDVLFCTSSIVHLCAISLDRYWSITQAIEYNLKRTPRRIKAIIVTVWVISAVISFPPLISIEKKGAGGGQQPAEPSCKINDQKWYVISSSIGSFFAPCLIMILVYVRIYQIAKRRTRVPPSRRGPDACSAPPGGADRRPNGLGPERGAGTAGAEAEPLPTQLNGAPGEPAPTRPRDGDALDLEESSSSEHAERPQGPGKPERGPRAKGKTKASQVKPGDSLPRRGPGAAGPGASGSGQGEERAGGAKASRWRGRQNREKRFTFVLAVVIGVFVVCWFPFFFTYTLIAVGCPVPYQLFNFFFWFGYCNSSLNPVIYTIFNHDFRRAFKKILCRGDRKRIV

[3] = target: Nischarin (Rattus norvegicus, UniProt Q4G017); test: Displacement of [3H]clonidine from imidazoline I1 receptor in Sprague-Dawley rat kidney membrane after 45 mins by liquid scintillation counting; type: cell membranes
Summary of the method: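 Specific binding defined by 10 µM rilmenidine. 11 test concentrations, 50 mM Tris-HCl pH 7.4, room temperature 45 min. Filtration through PEI-soaked glass-fibre filters, scintillation counting, IC50 by curve fitting.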

[4] = organism: Rattus norvegicus; test: Selectivity ratio of IC50 for imidazoline I1 receptor in Sprague-Dawley rat kidney membrane to Ki for alpha2 adrenergic receptor in Sprague-Dawley rat brain membrane; type: cell membranes
[5] = target: T3, Alpha-2A adrenergic receptor (Homo sapiens, UniProt P08913); test: Agonist activity at human recombinant alpha2A adrenergic receptor expressed in CHO cells assessed as induction of [35S]GTPgammaS binding after 60 mins by scintillation counting; type: functional, cell-based
T3 sequence (P08913 whole entry): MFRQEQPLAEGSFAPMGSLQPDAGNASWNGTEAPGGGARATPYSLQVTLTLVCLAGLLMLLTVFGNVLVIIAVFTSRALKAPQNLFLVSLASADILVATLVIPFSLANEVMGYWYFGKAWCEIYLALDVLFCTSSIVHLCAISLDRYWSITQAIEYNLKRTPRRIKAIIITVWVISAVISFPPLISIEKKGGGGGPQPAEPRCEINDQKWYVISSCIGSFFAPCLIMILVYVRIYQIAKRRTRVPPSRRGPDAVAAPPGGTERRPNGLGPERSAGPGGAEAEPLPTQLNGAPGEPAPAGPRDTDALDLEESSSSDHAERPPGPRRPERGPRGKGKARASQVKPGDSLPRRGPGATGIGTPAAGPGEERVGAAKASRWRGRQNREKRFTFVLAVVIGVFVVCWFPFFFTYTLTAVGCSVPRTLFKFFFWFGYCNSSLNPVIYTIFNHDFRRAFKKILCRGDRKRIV
Summary of the method: (§2)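 Membranes from CHO-K1 cells expressing human α2A-adrenoceptor, in Tris buffer pH 7.4 with 10 µM GDP, 5 mM MgCl2 and 150 mM NaCl; 5 µg protein preincubated with agonist 30 min at 37 °C, then 0.1 nM [35S]GTPγS for 60 min at 37 °C. Filtration and scintillation counting, duplicates, at least three repeats.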

[6] = target: T4, Alpha-2A adrenergic receptor (Homo sapiens) (UniProt P08913); test: Agonist activity at human recombinant alpha2A adrenergic receptor expressed in CHO cells assessed as induction of [35S]GTPgammaS binding after 60 mins by scintillation counting relative to noradrenaline; type: functional, cell-based
T4 sequence (whole entry): T3 sequence (P08913 whole entry)
Summary of the method: as §2, with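 “repeats. Curve fit gave EC50 and intrinsic activity as % of noradrenaline.” for “repeats.”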

[7] = test system: Rattus norvegicus; test: Cardioprotectant activity in Wistar rat assessed as change in mean arterial pressure at 0.01 mg/kg, iv; type: functional, Artery
[8] = test system: Rattus norvegicus; test: Cardioprotectant activity in Wistar rat assessed as change in mean arterial pressure at 0.1 mg/kg, iv; type: functional, Artery
[9] = test system: Rattus norvegicus; test: Cardioprotectant activity in Wistar rat assessed as change in mean arterial pressure at 1 mg/kg, iv; type: functional, Artery
[10] = test system: Rattus norvegicus; test: Cardioprotectant activity in Wistar rat assessed as change in heart rate at 0.01 mg/kg, iv; type: functional
[11] = test system: Rattus norvegicus; test: Cardioprotectant activity in Wistar rat assessed as change in heart rate at 0.1 mg/kg, iv; type: functional
[12] = test system: Rattus norvegicus; test: Cardioprotectant activity in Wistar rat assessed as change in heart rate at 1 mg/kg, iv; type: functional

Chain of Nischarin (Q4G017 whole entry): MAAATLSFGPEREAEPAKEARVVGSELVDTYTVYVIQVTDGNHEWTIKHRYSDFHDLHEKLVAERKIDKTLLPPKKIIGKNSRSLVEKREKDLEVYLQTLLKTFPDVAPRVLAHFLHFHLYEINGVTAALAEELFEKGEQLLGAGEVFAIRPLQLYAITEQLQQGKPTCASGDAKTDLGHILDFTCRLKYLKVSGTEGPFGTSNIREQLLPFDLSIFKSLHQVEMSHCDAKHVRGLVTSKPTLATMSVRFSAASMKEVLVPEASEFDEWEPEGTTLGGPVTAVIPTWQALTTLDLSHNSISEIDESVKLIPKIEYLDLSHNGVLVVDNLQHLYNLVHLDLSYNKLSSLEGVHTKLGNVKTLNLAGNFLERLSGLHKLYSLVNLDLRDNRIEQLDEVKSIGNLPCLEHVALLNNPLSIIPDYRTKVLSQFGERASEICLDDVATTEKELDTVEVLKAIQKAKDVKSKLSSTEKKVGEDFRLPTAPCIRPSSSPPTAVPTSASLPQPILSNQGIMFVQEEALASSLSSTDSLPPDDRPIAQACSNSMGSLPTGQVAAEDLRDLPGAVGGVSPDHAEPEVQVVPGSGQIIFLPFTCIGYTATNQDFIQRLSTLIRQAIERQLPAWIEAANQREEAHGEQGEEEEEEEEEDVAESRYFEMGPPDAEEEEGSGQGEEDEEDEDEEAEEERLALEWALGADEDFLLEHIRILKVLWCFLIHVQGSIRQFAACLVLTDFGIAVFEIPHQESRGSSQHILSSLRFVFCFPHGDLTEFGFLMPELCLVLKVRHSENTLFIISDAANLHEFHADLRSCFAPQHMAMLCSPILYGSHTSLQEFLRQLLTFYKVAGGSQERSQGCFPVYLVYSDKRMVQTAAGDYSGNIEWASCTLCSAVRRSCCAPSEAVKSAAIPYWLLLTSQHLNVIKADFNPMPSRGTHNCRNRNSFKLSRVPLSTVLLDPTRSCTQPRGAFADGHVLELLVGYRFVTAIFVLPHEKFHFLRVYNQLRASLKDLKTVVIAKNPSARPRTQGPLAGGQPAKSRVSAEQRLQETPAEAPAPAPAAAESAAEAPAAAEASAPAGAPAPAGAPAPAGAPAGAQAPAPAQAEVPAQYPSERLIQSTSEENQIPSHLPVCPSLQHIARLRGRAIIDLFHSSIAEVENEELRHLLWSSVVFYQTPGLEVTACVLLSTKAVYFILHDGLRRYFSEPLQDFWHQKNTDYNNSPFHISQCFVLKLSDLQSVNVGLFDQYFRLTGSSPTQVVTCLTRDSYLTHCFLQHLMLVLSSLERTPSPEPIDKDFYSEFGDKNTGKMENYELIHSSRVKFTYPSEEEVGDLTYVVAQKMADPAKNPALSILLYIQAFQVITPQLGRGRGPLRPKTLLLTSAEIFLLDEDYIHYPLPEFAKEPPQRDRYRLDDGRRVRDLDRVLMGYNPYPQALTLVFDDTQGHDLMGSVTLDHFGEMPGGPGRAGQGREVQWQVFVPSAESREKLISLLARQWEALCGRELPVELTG

| SMILES | Ki [1] | Ki [2] | IC50 [3] | Ratio [4] | EC50 [5] | Intrinsic activity [6] | Activity [7] | Activity [8] | Activity [9] | Activity [10] | Activity [11] | Activity [12] |
| --- | --- | --- | --- | --- | --- | --- | --- | --- | --- | --- | --- | --- |
| Cl.Clc1ccc2c(N=C3NCCN3)n[nH]c2c1 | 386 nM | 502 nM | 2010 nM | 4 | – | – | – | – | – | – | – | – |
| c1ccc2c(c1)cnn2N=C1NCCN1 [MARSANIDINE] | – | – | – | – | 160 nM | 18% | – | – | – | – | – | – |
| Brc1cccc2[nH]nc(N=C3NCCN3)c12.Cl | 984 nM | 6420 nM | 7560 nM | 1 | – | – | – | – | – | – | – | – |
| Cc1cccc2cnn(N=C3NCCN3)c12 | – | – | – | – | 37 nM | 32% | – | – | – | – | – | – |
| Cl.Clc1cccc2[nH]nc(N=C3NCCN3)c12 | 69.3 nM | 15.9 nM | 1840 nM | 115 | 240 nM | 13% | -10.8 mmHg | -10.8 mmHg | -23.6 mmHg | -37 bpm | -40 bpm | -68 bpm |
| Cl.Clc1cccc2c(N=C3NCCN3)n[nH]c12 | 684 nM | 133 nM | 4010 nM | 30 | 73 nM | 66% | -12.2 mmHg | -21.7 mmHg | -37.2 mmHg | -35 bpm | -92 bpm | -117 bpm |
| Clc1cccc2c1cnn2N=C1NCCN1 | – | – | – | – | 180 nM | 62% | – | – | – | – | – | – |
| Cc1ccc2c(N=C3NCCN3)n[nH]c2c1.Cl | 508 nM | 176 nM | 16600 nM | 94.3 | – | – | – | – | – | – | – | – |
